This passage reports Activity, inhibition and IC50 results from ChEMBL document CHEMBL1144710, “epigenetic multiple ligands: mixed histone/protein methyltransferase, acetyltransferase, and class III deacetylase (sirtuin) inhibitors” (J Med Chem, 2008).

Assay [1] deals with U-937. Put plainly: Inhibition of histone H3R17 methylation in human U937 cells at 50 uM after 24 hrs. Format: functional, cell-based. Put shortly:
(§1)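 U937 cells treated at 50 µM for 24 h. Histones extracted with Triton buffer, then 0.2 M HCl overnight at 4 °C. 3–10 µg run on 15% SDS-PAGE and immunoblotted with anti-monomethyl-H3K4, monomethyl-H4R3 or dimethyl-H3R17 (1:500, overnight 4 °C), ECL detection. Loading controls: total H4 (H3K4), Ponceau Red (Arg marks).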

Assay [2] concerns the target T1, Histone-arginine methyltransferase CARM1 (Homo sapiens) (UniProt Q86X55).
T1 sequence (whole entry): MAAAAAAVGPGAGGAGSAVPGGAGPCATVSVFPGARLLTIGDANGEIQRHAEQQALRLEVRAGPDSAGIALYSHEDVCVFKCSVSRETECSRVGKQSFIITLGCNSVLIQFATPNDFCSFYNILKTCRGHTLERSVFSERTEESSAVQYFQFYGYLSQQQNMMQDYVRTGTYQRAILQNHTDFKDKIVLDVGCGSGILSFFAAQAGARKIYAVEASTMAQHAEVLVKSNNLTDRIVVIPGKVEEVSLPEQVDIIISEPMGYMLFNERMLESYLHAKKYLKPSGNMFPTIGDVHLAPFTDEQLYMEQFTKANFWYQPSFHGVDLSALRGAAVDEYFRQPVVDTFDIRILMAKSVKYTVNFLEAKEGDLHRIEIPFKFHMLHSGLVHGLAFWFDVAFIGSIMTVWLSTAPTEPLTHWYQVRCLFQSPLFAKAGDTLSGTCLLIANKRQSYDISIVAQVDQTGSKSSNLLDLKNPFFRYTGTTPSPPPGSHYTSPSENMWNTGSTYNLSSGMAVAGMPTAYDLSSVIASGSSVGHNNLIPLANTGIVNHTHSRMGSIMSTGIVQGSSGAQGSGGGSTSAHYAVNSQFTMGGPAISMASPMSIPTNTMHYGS
Put plainly: Inhibition of human recombinant CARM1 assessed as poly(A) binding protein 1 methylation at 100 uM. In outline: (§2)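 Recombinant enzymes (0.2 µg) with substrate (0.5 µg: Npl3p for PRMT1, PABP1 for CARM1, histone H3 for SET7), 0.5 µM [3H]AdoMet and 100 µM compound in PBS pH 7.4 with 3.3% v/v DMSO, 90 min at 30 °C. Products separated by 10% SDS-PAGE, transferred to PVDF, detected by fluorography on film overnight.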

For assay [3], the target named is Protein arginine N-methyltransferase 1 (Homo sapiens) (UniProt Q99873). Put plainly: Inhibition of human recombinant PRMT1 assessed as histone H4 methylation at 50 uM.
The target is the same in assay [4]. Put plainly: Inhibition of human recombinant PRMT1 assessed as nuclear ribonucleoprotein Npl3p methylation at 100 uM. In outline: as §2
Assay [5] has as its system U-937. Nature of the assay: Inhibition of human p300/CBP in U937 cells at 50 uM assessed as histone H3 acetylation. The assay is classed as cell-based. Put shortly: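 Source was U937 nuclear extract (10 µg per assay) as p300/CBP HAT, with histone H3 substrate and compound at 50 µM or DMSO control for 90 min. Acetyl-H3 detected by indirect ELISA, quantified against acetylated H3 peptide standard curves, […].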

Assay [6] relates to U-937. Nature of the assay: Inhibition of histone H4R3 methylation in human U937 cells at 50 uM after 24 hrs. Format: functional, cell-based. In outline:
as §1

Assay [7] has as its target T2, NAD-dependent protein deacetylase sirtuin-1 (Homo sapiens) (UniProt Q96EB6).
T2 sequence (whole entry): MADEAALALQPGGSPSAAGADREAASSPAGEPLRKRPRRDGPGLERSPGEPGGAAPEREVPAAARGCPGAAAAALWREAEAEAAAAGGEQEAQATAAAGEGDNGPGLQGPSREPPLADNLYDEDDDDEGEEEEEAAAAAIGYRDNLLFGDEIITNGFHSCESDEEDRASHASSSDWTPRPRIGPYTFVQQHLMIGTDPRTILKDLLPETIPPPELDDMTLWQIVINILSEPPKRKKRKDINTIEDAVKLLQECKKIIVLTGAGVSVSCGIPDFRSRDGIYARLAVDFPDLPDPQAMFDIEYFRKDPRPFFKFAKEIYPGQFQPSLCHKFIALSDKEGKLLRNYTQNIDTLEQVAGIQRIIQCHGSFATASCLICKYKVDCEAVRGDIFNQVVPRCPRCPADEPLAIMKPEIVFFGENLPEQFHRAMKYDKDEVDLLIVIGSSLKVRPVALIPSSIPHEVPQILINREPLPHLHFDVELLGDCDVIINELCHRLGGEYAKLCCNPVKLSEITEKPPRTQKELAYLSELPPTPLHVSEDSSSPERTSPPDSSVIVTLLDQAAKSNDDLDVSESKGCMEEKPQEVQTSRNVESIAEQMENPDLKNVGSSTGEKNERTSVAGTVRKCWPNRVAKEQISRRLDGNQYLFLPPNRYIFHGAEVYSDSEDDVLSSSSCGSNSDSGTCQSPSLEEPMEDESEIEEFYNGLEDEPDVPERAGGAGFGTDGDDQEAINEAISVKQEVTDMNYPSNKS
Put plainly: Inhibition of human SIRT1 at 25 uM. Put shortly:
(§3)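 Fluorescent two-stage assay. SIRT1 (1 U/well) or SIRT2 (5 U/well) with Fluor de Lys-SIRT1/2 substrate, NAD+ and compound at 25 µM, 37 °C for 2 h. Developer II containing nicotinamide then stopped the reaction and generated signal, read at ex 360/em 460 nm.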

Assay [8] addresses RmtA (Emericella nidulans, UniProt Q5VLE3). Nature of the assay: Inhibition of Aspergillus nidulans RmtA. Put shortly:
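Enzyme was GST-RmtA fusion expressed in E. coli BL21 and glutathione-affinity purified (500 ng), preincubated with compound for 15 min at room temperature. Then 20 µg chicken erythrocyte core histones and 0.55 µCi [3H]AdoMet were added, 30 min at 30 °C. Stopped with 25% TCA, filtered, counted by liquid scintillation.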

For assay [9], the system named is U-937. Nature of the assay: Inhibition of histone H3K4 methylation in human U937 cells at 50 uM after 24 hrs. Format: functional, cell-based. Put shortly: as §1
Assay [10] deals with T3, NAD-dependent protein deacetylase sirtuin-2 (Homo sapiens) (UniProt Q8IXJ6).
T3 sequence (whole entry): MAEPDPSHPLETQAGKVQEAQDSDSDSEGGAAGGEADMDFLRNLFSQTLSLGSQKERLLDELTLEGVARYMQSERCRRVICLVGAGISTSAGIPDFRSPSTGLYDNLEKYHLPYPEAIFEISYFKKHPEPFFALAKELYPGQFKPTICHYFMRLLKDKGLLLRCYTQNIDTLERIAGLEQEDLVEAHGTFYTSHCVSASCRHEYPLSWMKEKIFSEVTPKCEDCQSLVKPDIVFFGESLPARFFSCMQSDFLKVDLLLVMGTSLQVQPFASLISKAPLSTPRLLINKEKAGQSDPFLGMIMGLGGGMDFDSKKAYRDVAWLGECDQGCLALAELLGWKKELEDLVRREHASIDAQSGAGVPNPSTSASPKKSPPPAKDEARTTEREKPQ
Nature of the assay: Inhibition of human SIRT2 at 25 uM. In outline:
as §3

Assay [11] deals with U-937. Nature of the assay: Induction of granulocytic differentiation in human U937 cells assessed as CD11c expression at 5 uM after 30 hrs. Format: functional. In outline: (§4)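 U937 cells treated for 30 h, then stained with PE-conjugated CD11c (PE mouse IgG1 as control) for 30 min at 4 °C in the dark and resuspended in PBS with PI (0.25 µg/mL). Read-out is percent CD11c-positive/PI-negative cells, with dead PI-positive cells excluded. Coloured compounds limited the top dose to 5 µM or lower.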

Assay [12] has as its system U-937. Put plainly: Induction of apoptosis in human U937 cells at 25 uM after 30 hrs. Format: functional. In outline: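 Apoptosis read as caspase 3 activation by FACS, in U937 cells (RPMI, 10% fetal calf serum, 200000 cells/mL) exposed to 25 µM for 30 h.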
Assay [13] deals with T4, Histone-lysine N-methyltransferase SETD7 (Homo sapiens) (UniProt Q8WTS6).
T4 sequence (whole entry): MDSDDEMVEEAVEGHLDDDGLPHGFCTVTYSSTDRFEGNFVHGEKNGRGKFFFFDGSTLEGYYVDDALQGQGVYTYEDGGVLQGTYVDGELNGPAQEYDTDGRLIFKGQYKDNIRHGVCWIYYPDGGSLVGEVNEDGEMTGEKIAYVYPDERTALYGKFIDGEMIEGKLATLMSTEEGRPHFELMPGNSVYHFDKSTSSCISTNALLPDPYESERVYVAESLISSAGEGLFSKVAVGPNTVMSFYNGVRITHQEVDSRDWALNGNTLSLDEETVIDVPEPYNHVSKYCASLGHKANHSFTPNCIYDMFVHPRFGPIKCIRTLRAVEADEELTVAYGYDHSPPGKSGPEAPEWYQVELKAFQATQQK
Put plainly: Inhibition of human recombinant SET7 assessed as histone H3 protein methylation at 100 uM. Put shortly: as §2

For assay [14], the system named is U-937. Put plainly: Induction of granulocytic differentiation in human U937 cells assessed as CD11c expression at 1 uM after 30 hrs. The assay is classed as functional. To be noted: 5 uM, in the assay text read “at 5 uM” for “at 1 uM”. Put shortly: as §4

In general, inhibition refers to how much of the control response was suppressed. The term IC50 denotes the point on the concentration scale where inhibition reaches its midpoint. Read a low IC50 as higher potency.

The source made the active and inactive calls. Unless noted, no cut-off for these calls is given here.

RmtA, sequence (Q5VLE3 whole entry, the tested form may be a part): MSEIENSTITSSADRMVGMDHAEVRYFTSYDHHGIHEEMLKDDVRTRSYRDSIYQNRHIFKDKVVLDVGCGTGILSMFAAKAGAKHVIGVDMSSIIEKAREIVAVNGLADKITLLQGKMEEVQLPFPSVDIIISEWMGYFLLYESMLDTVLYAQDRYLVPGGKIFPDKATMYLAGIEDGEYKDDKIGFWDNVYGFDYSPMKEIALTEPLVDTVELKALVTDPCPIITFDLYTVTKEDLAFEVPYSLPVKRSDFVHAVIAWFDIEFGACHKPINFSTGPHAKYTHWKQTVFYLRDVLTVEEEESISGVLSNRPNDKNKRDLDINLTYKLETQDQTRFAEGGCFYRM
Protein arginine N-methyltransferase 1 (Homo sapiens), sequence (Q99873 whole entry, looked up): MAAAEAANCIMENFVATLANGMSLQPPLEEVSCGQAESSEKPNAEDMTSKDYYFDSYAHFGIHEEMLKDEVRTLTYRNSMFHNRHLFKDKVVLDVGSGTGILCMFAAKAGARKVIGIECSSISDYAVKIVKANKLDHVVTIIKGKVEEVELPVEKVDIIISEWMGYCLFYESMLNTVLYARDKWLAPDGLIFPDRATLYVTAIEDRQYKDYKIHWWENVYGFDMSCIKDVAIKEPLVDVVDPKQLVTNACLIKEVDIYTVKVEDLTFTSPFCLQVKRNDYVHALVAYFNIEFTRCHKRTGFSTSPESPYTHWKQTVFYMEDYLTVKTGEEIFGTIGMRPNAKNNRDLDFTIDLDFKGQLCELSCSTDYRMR

In the case of `O=C(/C=C/c1ccc(O)c(Br)c1)c1cc(Br)c(O)c(Br)c1`, the outcome in assay [1], in assay [6] and in assay [9] was Active. In addition, the result in assay [2] and in [4] was inactive. The inhibition in [3] was 36%; in assay [5] it was 0%; in [7], 35%; in [10], 38%. The IC50 in assay [8] amounted to 40 µM.
Regarding `CC(NC(=O)c1ccccc1/N=C/c1c(O)ccc2ccccc12)c1ccccc1` (centres undefined) [SIRTINOL], the Activity in assay [11] and in assay [12] was 7.5% throughout.
With `O=C1/C(=C/c2ccc(O)c(Br)c2)Cc2ccccc2/C1=C\c1ccc(O)c(Br)c1`, the outcome in [1], in [2], in [6] and in assay [9] was Active. For the same molecule, the outcome in assay [4] and in [13] was inactive. In [8], this molecule displayed a 50% inhibitory concentration (IC50) of 92 µM.
For `O=C(/C=C/c1cc(Br)c(O)c(Br)c1)c1ccc(C(=O)/C=C/c2cc(Br)c(O)c(Br)c2)cc1`, the outcome in assay [1], in assay [2], in [4], in assay [6] and in assay [13] was Active. Also, the inhibition in assay [3] was determined as 31%; in assay [5] it was 0%; in [7], 45%; in [10], 56%. Moreover, the IC50 in assay [8] came out at 37 µM. Also, the outcome in assay [14] was inactive.
For the molecule `O=C(Nc1cccc(NC(=O)c2cc(Br)c(O)c(Br)c2)c1)c1cc(Br)c(O)c(Br)c1`, the result in [1], in assay [2], in [4], in assay [6] and in assay [13] was Active. The inhibition in [3] turned out to be 86%; in assay [5], 83%; in assay [7], 2%; in assay [10], 0%. For the same molecule, it took 61.4 µM to reach half-maximal inhibition in assay [8] (IC50). Besides, the outcome in assay [14] was inactive.
On to `O=C1/C(=C/c2ccc(O)c(Br)c2)CCC/C1=C\c1ccc(O)c(Br)c1`, for which the outcome in assay [1], in assay [2], in assay [6] and in assay [9] was Active. Also, the result in assay [4] and in assay [13] was inactive. Also, the IC50 in assay [8] amounted to 90 µM.
As to `O=C(/C=C/c1ccc(O)c(Br)c1)/C=C/c1ccc(O)c(Br)c1`, the outcome in assay [1], in assay [3], in assay [5], in assay [6], in assay [7] and in assay [9] was inactive. The outcome in assay [10] was inactive. The result in [2] and in assay [4] was Active. Also, the IC50 in [8] was 162 µM.
In the case of `O=C(Nc1cc(Br)c(O)c(Br)c1)c1cccc(C(=O)Nc2cc(Br)c(O)c(Br)c2)c1`, the outcome in assay [1], in assay [2], in assay [4], in [6] and in assay [13] was Active. Besides, the inhibition in assay [3] is 38%; in assay [5] it was 81%; in assay [7], 13%; in assay [10], 9%. This molecule also had an IC50 in [8] of 13.8 µM. In addition, the outcome in [14] was inactive.
As to `O=C(/C=C/c1cc(Br)c(O)c(Br)c1)c1cc(Br)c(O)c(Br)c1`, the outcome in assay [1], in assay [6] and in assay [9] was Active. The result in [2] and in assay [4] was inactive. The inhibition in assay [3] was found to be 61%; in assay [5] it was 16%; in assay [7], 35%; in assay [10] it was 37%. The molecule further showed an IC50 in assay [8] of 29 µM.
